Assay results from PMC3684861 (European journal of nuclear medicine and molecular imaging, 2011).

Legend:
[1] = cited from earlier work
[2] = test system: EMT6 and EMT6Ar1.0 tumour sections (Pgp); assay: In vitro autoradiography on tumour sections; type: binding, mouse; conditions: for binding in EMT6Ar1.0 tumours compared to EMT6 tumours: radiotracer alone, 30 min incubation, 10 μm tumour slices
Summary of the method: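 Frozen tumours from imaged mice were cut into 10 μm cryostat sections at −12°C, with 3 consecutive sections. Sections were thawed, preincubated in PBS, then incubated 30 min with ¹¹C-labelled Pgp radiotracer (about 20 MBq), alone or with unlabelled inhibitor (10 μM). They were washed in 20% (v/v) ethanol/PBS and distilled water, air-dried, exposed to a phosphor screen and scanned at 600 dpi.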

[3] = test system: Pgp at the BBB (whole brain); assay: Small-animal PET, whole brain as reference region for Pgp modulation at the BBB; type: in vivo, mouse; conditions: for tumoural activity uptake relative to brain activity uptake: scan 1, before unlabelled tariquidar; for brain AUC0-60 in scan 2 relative to scan 1: whole brain, scan 2 at 2 h after unlabelled tariquidar 15 mg/kg i.v.
[4] = test system: Pgp overexpressing EMT6Ar1.0 tumours; type: in vivo, mouse
EMT6 tumours [5] = type: in vivo, mouse; conditions: scan 2, 2 h after unlabelled tariquidar 15 mg/kg i.v.
EMT6Ar1.0 tumours = assay: Static [18F]FDG PET, EMT6Ar1.0 tumours; type: in vivo, mouse; conditions: 10 min static PET scan at 60 min after injection
Summary of the method: (§1)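 Female athymic NMRI-Foxn1^nu mice (6-8 weeks) had EMT6 and EMT6Ar1.0 cells (3-5 × 10⁵) injected subcutaneously into opposite upper flanks. At about 130 mm³ tumour size, mice (n=7) under isoflurane at about 37°C received [¹⁸F]FDG (6±3 MBq) i.v. A 10 min static microPET scan was taken at 60 min. Tumour ROIs were outlined manually, with SUV = (radioactivity/cm³ ÷ injected radioactivity) × body weight.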

EMT6 tumours [6] = assay: Static [18F]FDG PET, EMT6 tumours; type: in vivo, mouse; conditions: 10 min static PET scan at 60 min after injection
Summary of the method: as §1

EMT6 cells = assay: In vitro cytotoxicity assay, EMT6 cells; type: cell-based, mouse; conditions: tariquidar 0.01 to 10 μM, 48 h
Summary of the method: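 EMT6 cells were grown as monolayers in Waymouth's MB 752/1 with 2.4 mM L-glutamine, 15% heat-inactivated FBS and penicillin/streptomycin at 37°C, 5% CO₂. Cells were exposed to increasing test compound concentrations (0.01 to 10 μM) in their culture medium for 48 h. Survival was expressed relative to control cells.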

Pgp at the BBB = conditions: tariquidar dose 15 mg/kg; cited from earlier work
[7] = cited from earlier work; remark: listed apart in the source
EMT6Ar1.0 cells = assay: In vitro cytotoxicity assay, EMT6Ar1.0 cells; type: cell-based, mouse; conditions: tariquidar ≥0.1 μM, 48 h, culture medium containing doxorubicin
Summary of the method: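 The Pgp-overexpressing line was derived from EMT6 cells by culture under increasing doxorubicin concentrations and kept at 37°C, 5% CO₂. Cells were exposed to increasing test compound concentrations (0.01 to 10 μM) in their own culture medium for 48 h. Survival was expressed relative to control cells.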

4-[^18F]fluoropaclitaxel [reference compound]
metabolism in vivo [1]: extensively metabolised

COc1ccc(CCN([11CH3])CCC[C@](C#N)(c2ccc(OC)c(OC)c2)C(C)C)cc1OC [(R)-[^11C]verapamil, reference compound]
radiotracer binding after co-incubation ([2]; both tumours, co-incubation with unlabelled tariquidar, elacridar or verapamil (10 μM)): no significant reduction
binding in EMT6Ar1.0 tumours compared to EMT6 tumours [2]: 1.3 times

COc1cc2c(cc1OC)CN(CCc1ccc(NC(=O)c3cccc4c(=O)c5cccc(OC)c5[nH]c34)cc1)CC2 [[^11C]elacridar]
tumoural activity uptake relative to brain activity uptake [3]: 2 to 3 times
brain AUC0-60 in scan 2 relative to scan 1 [3]: 3.5±0.4 times
binding in EMT6Ar1.0 tumours compared to EMT6 tumours [2]: 2.1 times
metabolism in vivo [1]: hardly metabolised

COc1cc2c(cc1OC)CN(CCc1ccc(NC(=O)c3cc(OC)c(OC)cc3NC(=O)c3cnc4ccccc4c3)cc1)CC2 [[^11C]tariquidar]
tumoural activity uptake relative to brain activity uptake [3]: 2 to 3 times
brain AUC0-60 in scan 2 relative to scan 1 [3]: 2.4±0.3 times
binding in EMT6Ar1.0 tumours compared to EMT6 tumours [2]: 4.3 times
metabolism in vivo [1]: hardly metabolised
higher retention in EMT6Ar1.0 tumours than in EMT6 tumours ([4]; PET, AUC0-60): 50%
mean AUC0-60±SD of tumour time-activity curve (SUV) ([4]; scan 2, 2 h after unlabelled tariquidar 15 mg/kg i.v., EMT6Ar1.0 tumours): 45.6 ± 4.8 min
mean AUC0-60±SD of tumour time-activity curve (SUV) (EMT6 tumours [5]): 31.7 ± 7.9 min

OC[C@H]1OC(O)[C@H]([18F])[C@@H](O)[C@@H]1O (some centres unmarked) [[^18F]FDG]
mean tumoural SUV±SD (EMT6Ar1.0 tumours): 2.45±0.75
mean tumoural SUV±SD (EMT6 tumours [6]): 1.86±0.49

COc1cc2c(cc1OC)CN(CCc1ccc(NC(=O)c3cc(OC)c(OC)cc3NC(=O)c3cnc4ccccc4c3)cc1)CC2 [tariquidar, Tariquidar dimesylate]
effect on cell survival (EMT6 cells): no effect
inhibition of Pgp at the BBB (Pgp at the BBB): complete inhibition
terminal elimination half-life [7]: 26 h
cell survival rate (EMT6Ar1.0 cells): < 5 % of control cells
